Reference: ChEMBL document CHEMBL2151001, “Indiacens A and B: prenyl indoles from the myxobacterium Sandaracinus amylolyticus” (2012)
≈ marks a conversion by molar mass, not a printed value.

Assays:
Assay type in all cases: functional
[1] = test system: Mycobacterium lacticola; assay: Antimicrobial activity against Mycobacterium lacticola by serial dilution method
Method in brief: (§1)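 MIC by serial dilution in 96-well plates. Test bacteria grown in EBS medium (0.5% peptone, 0.5% glucose, 0.1% meat extract, 0.1% yeast extract, 50 mM HEPES, pH 7.0) at 30 °C with shaking at 160 rpm.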

[2] = Antimicrobial activity against Arthrobacter rubellus by serial dilution method; method in brief: as §1
[3] = test system: Mucor hiemalis; assay: Antimicrobial activity against Mucor hiemalis by serial dilution method
Method in brief: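 Fungal MIC by serial dilution in 96-well plates. Organism cultivated in MYC medium (1.0% phytone peptone, 1.0% glucose, 1.19% HEPES, pH 7.0) at 30 °C, 160 rpm.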

[4] = test system: Escherichia coli; assay: Antimicrobial activity against Escherichia coli expressing mutant TOLC by serial dilution method
[5] = test system: Pimelobacter simplex; assay: Antimicrobial activity against Nocardioides simplex by serial dilution method; method in brief: as §1
[6] = test system: Stutzerimonas stutzeri; assay: Antimicrobial activity against Pseudomonas stutzeri by serial dilution method; method in brief: as §1
[7] = test system: Mycolicibacterium diernhoferi; assay: Antimicrobial activity against Mycobacterium diernhoferi by serial dilution method; method in brief: as §1
[8] = test system: Chromobacterium violaceum; assay: Antimicrobial activity against Chromobacterium violaceum by serial dilution method; method in brief: as §1

**Q.** Which results are given for `C=C(C)/C=C/c1cccc2[nH]cc(C=O)c12` [INDIACEN A]?
**A.** MIC [1]: 16.6 µg/mL (≈ 78.6 µM); MIC [2]: 16.6 µg/mL (≈ 78.6 µM); MIC [3]: 16.6 µg/mL (≈ 78.6 µM); MIC [4]: 16.6 µg/mL (≈ 78.6 µM); MIC [5]: 8.3 µg/mL (≈ 39.3 µM); MIC [6]: > 33 µg/mL; MIC [7]: 16.6 µg/mL (≈ 78.6 µM); MIC [8]: 16.6 µg/mL (≈ 78.6 µM)

**Q.** What does the source list for `CC(/C=C/c1cccc2[nH]cc(C=O)c12)=C\Cl` [INDIACEN B]?
**A.** MIC [1]: 33 µg/mL (≈ 134 µM); MIC [2]: 0.8 µg/mL (≈ 3.26 µM); MIC [3]: 16.6 µg/mL (≈ 67.6 µM); MIC [4]: 33 µg/mL (≈ 134 µM); MIC [5]: 3.3 µg/mL (≈ 13.4 µM); MIC [6]: 33 µg/mL (≈ 134 µM); MIC [7]: > 33 µg/mL; MIC [8]: 33 µg/mL (≈ 134 µM)
